Source: publication PMC4714923 (Biochemistry, 2015)

Legend:
Hop = Hop (Homo sapiens, UniProt P31948); assay: FP binding of C-terminal Hsp70/90 tracers to Hop
Method in brief: (§1)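 Full-length human protein, made in E. coli BL21(DE3) and Ni-NTA purified (DnaJC7 kept its His-tag; Hop and FKBP52 were TEV-cleaved and gel-filtered). Twofold dilutions (0–125 μM final) with 20 nM N-terminal 5-Fam-aminohexanoyl C-terminal Hsp70/90 peptide in 50 mM HEPES, 75 mM NaCl, 0.001% Triton X-100, pH 7.4. 30 min at RT, dark. FP (ex 485/em 530 nm) isotherms. ≥2 runs in triplicate, mean ± SEM.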

FKBP52 = target: T1, FKBP52 (Homo sapiens, UniProt Q02790); assay: FP binding of C-terminal Hsp70/90 tracers to FKBP52; conditions: pH 7.4, full-length FKBP52
T1 sequence (Q02790 1-459): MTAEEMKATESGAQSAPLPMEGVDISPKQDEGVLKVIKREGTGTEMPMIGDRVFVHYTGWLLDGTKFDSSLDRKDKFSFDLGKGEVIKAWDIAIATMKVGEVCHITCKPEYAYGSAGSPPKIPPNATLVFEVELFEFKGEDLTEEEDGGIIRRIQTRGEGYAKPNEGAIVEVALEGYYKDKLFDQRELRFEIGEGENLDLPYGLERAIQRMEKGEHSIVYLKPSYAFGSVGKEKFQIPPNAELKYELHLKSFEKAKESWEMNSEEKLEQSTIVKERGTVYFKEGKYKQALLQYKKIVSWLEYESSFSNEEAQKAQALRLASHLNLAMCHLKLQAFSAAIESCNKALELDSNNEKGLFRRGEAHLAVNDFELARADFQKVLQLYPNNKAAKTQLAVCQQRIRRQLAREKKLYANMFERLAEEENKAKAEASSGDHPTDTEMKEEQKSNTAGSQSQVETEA
Method in brief: as §1

CHIP = target: T2, CHIP (Homo sapiens, UniProt Q9UNE7); assay: FP binding of C-terminal Hsp70/90 tracers to CHIP; conditions: pH 7.4, full-length CHIP
T2 sequence (Q9UNE7 1-303): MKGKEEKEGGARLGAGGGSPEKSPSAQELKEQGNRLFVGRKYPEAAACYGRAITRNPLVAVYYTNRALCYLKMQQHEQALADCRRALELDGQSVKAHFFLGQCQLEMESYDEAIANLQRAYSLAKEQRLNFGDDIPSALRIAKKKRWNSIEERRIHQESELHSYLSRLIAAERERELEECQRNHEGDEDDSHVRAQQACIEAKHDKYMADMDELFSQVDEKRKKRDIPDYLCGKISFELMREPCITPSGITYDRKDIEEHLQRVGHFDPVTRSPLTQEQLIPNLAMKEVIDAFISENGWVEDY

DnaJC7 = target: T3, DnaJC7 (Homo sapiens, UniProt Q99615); assay: FP binding of C-terminal Hsp70/90 tracers to DnaJC7; conditions: pH 7.4, full-length DnaJC7
T3 sequence (Q99615 1-494): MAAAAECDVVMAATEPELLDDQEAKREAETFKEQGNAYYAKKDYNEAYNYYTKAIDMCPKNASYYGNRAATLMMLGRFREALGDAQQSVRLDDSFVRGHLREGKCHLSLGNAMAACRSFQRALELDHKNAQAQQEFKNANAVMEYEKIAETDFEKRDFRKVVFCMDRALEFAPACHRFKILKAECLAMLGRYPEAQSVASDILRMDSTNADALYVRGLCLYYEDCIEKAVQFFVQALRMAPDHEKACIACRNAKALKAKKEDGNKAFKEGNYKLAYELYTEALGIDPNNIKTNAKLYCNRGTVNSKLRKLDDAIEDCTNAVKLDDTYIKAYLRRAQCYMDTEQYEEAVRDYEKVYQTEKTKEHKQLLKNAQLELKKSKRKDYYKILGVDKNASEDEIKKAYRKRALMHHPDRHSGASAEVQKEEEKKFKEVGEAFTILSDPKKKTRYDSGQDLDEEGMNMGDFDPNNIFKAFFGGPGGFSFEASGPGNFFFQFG
Method in brief: as §1

FKBP51 = target: T4, FKBP51 (Homo sapiens, UniProt Q13451); assay: FP binding of C-terminal Hsp70/90 tracers to FKBP51; conditions: pH 7.4, full-length FKBP51
T4 sequence (Q13451 1-457): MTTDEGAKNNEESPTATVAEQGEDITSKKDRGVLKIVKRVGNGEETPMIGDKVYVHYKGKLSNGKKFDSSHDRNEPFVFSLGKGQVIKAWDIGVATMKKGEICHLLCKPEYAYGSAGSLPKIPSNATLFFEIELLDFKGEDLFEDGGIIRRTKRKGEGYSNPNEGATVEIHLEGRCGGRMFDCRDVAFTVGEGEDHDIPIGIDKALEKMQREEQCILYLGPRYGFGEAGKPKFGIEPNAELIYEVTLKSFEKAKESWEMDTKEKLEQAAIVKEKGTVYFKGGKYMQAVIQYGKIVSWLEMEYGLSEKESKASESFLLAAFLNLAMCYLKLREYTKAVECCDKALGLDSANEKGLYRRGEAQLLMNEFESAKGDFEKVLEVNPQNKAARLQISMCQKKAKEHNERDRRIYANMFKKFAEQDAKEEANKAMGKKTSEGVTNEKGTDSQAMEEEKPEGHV

Chain of Hop (P31948 whole entry): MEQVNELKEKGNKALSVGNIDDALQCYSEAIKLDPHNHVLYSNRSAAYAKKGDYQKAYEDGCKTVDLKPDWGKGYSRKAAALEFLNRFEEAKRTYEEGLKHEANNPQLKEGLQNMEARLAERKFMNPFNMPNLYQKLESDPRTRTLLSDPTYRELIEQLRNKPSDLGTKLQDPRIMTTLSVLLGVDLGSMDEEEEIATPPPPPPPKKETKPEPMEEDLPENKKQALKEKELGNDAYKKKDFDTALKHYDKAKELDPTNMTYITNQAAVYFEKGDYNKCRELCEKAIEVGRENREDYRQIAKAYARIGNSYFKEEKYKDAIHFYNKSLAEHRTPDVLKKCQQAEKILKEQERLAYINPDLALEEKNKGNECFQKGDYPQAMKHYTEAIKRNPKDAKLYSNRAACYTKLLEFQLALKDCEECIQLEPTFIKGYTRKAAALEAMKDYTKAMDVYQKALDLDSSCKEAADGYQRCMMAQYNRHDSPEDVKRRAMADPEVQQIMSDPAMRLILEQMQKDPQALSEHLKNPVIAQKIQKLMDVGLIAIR

enhanced binding versus wt tracer (Hop; pH 7.4, pseudophosphorylated tracer) | binding to FKBP52 (in words) (FKBP52) | decrease in affinity versus wt tracer (CHIP) | binding to DnaJC7 (in words) (DnaJC7) | binding to FKBP51 (in words) (FKBP51) | binding to Hop (in words) (Hop; pH 7.4, full-length Hop) | binding to CHIP (in words) (CHIP) | Substance
~ 2 fold | unaffected | more than 8 fold | unaffected | unaffected |  |  | Fam-DDTERMEEVD
 | no affinity |  | no affinity | no affinity | no affinity | no affinity | Fam-DVEEM
